Test results taken from PMC10694825 (The journal of physical chemistry. B, 2023).
Numbering of substitutions follows the chain as printed. Like-named read-outs stand apart in the source and are kept apart here.

Tests used:
PTP1B [1] = molecular target: T1, PTP1B (Homo sapiens, UniProt P18031); details: cited from earlier work; for selectivity: inhibits PTP1B more potently than TCPTP (fold): PTP1B over TCPTP
T1 sequence (P18031 1-321): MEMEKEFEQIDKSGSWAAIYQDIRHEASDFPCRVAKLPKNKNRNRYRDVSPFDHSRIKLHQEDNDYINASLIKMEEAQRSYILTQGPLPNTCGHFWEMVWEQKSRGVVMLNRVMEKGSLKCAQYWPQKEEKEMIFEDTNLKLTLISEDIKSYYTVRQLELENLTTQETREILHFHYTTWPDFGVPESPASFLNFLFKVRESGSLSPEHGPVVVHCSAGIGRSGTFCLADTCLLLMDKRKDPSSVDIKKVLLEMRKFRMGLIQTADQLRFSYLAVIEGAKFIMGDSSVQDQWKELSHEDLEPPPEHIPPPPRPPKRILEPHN

PTP1B [2] = molecular target: T1, PTP1B; assay: pNPP enzyme kinetics, inhibition by amorphadiene; assay type: biochemical; details: this study
In short: (§1)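 Truncated enzymes (PTP1B 1–351, TCPTP 1–317) expressed in E. coli BL21(DE3), purified by Ni-affinity and anion-exchange. Reactions held 50 nM enzyme, 50 μg/mL BSA and terpenoid at 0.5–500 μM in 50 mM HEPES pH 7.3 with 10% DMSO for 1 h at 22 °C. 20 mM pNPP started the reaction; A405 read every 30 s over 8 min. Initial rates came from a standard curve, and IC50 from a Hill-equation fit. Selectivity was taken as the TCPTP/PTP1B IC50 ratio.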

TCPTP [3] = molecular target: T2, TCPTP (Homo sapiens, UniProt P17706); assay: pNPP enzyme kinetics, inhibition by amorphadiene; assay type: biochemical; details: read-out: IC50 for TCPTP; wild type, pNPP substrate, this study
T2 sequence (P17706 1-317): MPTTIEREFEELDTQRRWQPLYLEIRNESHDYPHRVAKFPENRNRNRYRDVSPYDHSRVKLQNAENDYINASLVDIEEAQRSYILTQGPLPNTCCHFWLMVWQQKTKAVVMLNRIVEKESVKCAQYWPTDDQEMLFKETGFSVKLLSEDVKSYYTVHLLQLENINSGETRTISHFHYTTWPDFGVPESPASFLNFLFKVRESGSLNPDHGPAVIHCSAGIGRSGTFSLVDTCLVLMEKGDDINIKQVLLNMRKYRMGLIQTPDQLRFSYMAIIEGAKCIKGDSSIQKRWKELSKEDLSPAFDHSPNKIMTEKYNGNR
In short: as §1

PTP1B L158F = molecular target: T3, PTP1B L158F (Homo sapiens, UniProt P18031, L158F); assay: pNPP enzyme kinetics, L158F variant; assay type: biochemical; details: PTP1B L158F vs wild type
T3 sequence (P18031 1-321 L158F): T1 sequence (P18031 1-321) with L158F

TCPTP L158F = molecular target: T4, TCPTP L158F (Homo sapiens, UniProt P17706, L158F); assay: pNPP enzyme kinetics, L158F variant; assay type: biochemical; details: TCPTP L158F vs wild type
T4 sequence (P17706 1-317 L158F): T2 sequence (P17706 1-317) with L158F

PTP1B M282K = molecular target: T5, PTP1B M282K (Homo sapiens, UniProt P18031, M282K); assay: pNPP enzyme kinetics, M282K variant; assay type: biochemical; details: PTP1B M282K vs wild type
T5 sequence (P18031 1-321 M282K): T1 sequence (P18031 1-321) with M282K
In short: (§2)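 Catalytic-domain constructs (PTP1B 1–351, TCPTP 1–317), with mutations made by Gibson assembly, expressed in E. coli BL21(DE3) and purified by Ni-affinity then anion exchange. Enzyme at 50 nM with 50 μg/mL BSA and test compound (0.5–500 μM) in 50 mM HEPES pH 7.3 with 10% DMSO, preincubated 1 h at 22 °C. Started with 20 mM pNPP; A405 read every 30 s for 8 min. IC50 from a Hill fit of initial rates.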

PTP1B Q290R = molecular target: T6, PTP1B Q290R (Homo sapiens, UniProt P18031, Q290R); assay: pNPP enzyme kinetics, Q290R variant; assay type: biochemical; details: PTP1B Q290R vs wild type
T6 sequence (P18031 1-321 Q290R): T1 sequence (P18031 1-321) with Q290R
In short: as §2

TCPTP K280M = molecular target: T7, TCPTP K280M (Homo sapiens, UniProt P17706, K280M); assay: pNPP enzyme kinetics, K280M variant; assay type: biochemical; details: TCPTP K280M vs wild type
T7 sequence (P17706 1-317 K280M): T2 sequence (P17706 1-317) with K280M
In short: as §2

TCPTP R288Q = molecular target: T8, TCPTP R288Q (Homo sapiens, UniProt P17706, R288Q); assay: pNPP enzyme kinetics, R288Q variant; assay type: biochemical; details: TCPTP R288Q vs wild type
T8 sequence (P17706 1-317 R288Q): T2 sequence (P17706 1-317) with R288Q
In short: as §2

TCPTP [4] = molecular target: T2, TCPTP; details: read-out: IC50 for TCPTP; previously reported; cited from earlier work
PTP1B [5] = molecular target: T1, PTP1B; details: MD simulation, cited from earlier work

Structure (SMILES)	selectivity: inhibits PTP1B more potently than TCPTP (fold) (PTP1B [1])	IC50 (PTP1B [2]; read-out: IC50 for PTP1B, wild type, pNPP substrate)	IC50 ratio (TCPTP/PTP1B), metric for selectivity (PTP1B [2])	IC50 (TCPTP [3])	IC50 of L158F mutant compared with wild type (PTP1B L158F)	IC50 of L158F mutant compared with wild type (TCPTP L158F)	effect of mutation on potency (IC50) (PTP1B M282K)	effect of mutation on potency (IC50) (PTP1B Q290R)	effect of mutation on IC50 (TCPTP K280M)	effect of mutation on IC50 (TCPTP R288Q)	IC50 ratio (TCPTP/PTP1B), metric for selectivity (PTP1B [1]; previously reported)	IC50 (PTP1B [1]; read-out: IC50 for PTP1B, previously reported)	IC50 (TCPTP [4])	occupancy of the β site (loc4), observed trajectories (PTP1B [5]; PTP1B with disordered α7 helix)	occupancy of the β site (loc4), observed trajectories (PTP1B [5]; PTP1B with truncated α7 helix)
CC(C)=CCC=C(C)C1CC=C(C)CC1 (stereo not drawn) [AB, α-bisabolene]	5–8 ×														
C=C(C)[C@@H]1CC[C@@H](C)[C@@H]2CCC(C)=C[C@@H]21 [AD, amorphadiene]	5–8 ×	7.7 ± 2.4 µM	3.5 ± 1.8	27 ± 11.2 µM	indistinguishable between wild-type and mutant enzymes	indistinguishable between wild-type and mutant enzymes	reduced potency	reduced potency	no effect on the IC50	no effect on the IC50	6.6 ± 1.8	53 ± 8 µM	349 ± 77 µM	0%	88%
